Data taken from ChEMBL document CHEMBL1140100, “Flexible cyclic ethers/polyethers as novel P2-ligands for HIV-1 protease inhibitors: design, synthesis, biological evaluation, and protein-ligand X-ray studies” (J Med Chem, 2008).

Columns and labels:
[1] = tested on: Human immunodeficiency virus 1; assay: Antiviral activity against multidrug-resistant HIV1 with protease L10I, K43T, M46L, I54V, L63P, A71V, V82A, L90M, Q92K mutation in phytohemagglutininin-activated PBMC assessed as inhibition of p24G protein production; assay type: functional, organism-based
Outline: (§1)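 Clinical HIV-1 isolates (ERS104pre as wild-type reference; multidrug-resistant isolates with the listed protease substitutions relative to consensus type B) were tested in phytohemagglutinin-activated human peripheral blood mononuclear cells. The endpoint was inhibition of p24Gag protein production, and IC50 was determined in triplicate.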

[2] = tested on: Human immunodeficiency virus 1; assay: Antiviral activity against multidrug-resistant HIV1 with protease L10I, V11I, T12E, I15V, L19I, R41K, M46L, L63P, A71T, V82A, L90M mutation in phytohemagglutininin-activated PBMC assessed as inhibition of p24G protein production; assay type: functional, organism-based; outline: as §1
[3] = tested on: Human immunodeficiency virus 1; assay: Antiviral activity against multidrug-resistant HIV1/A with protease mutation in phytohemagglutininin-activated PBMC assessed as inhibition of p24G protein production; assay type: functional, organism-based
[4] = tested on: Human immunodeficiency virus 1; assay: Antiviral activity against multidrug-resistant HIV1 with protease L10I, K14R, R41K, M46L, I54V, L63P, A71V, V82A, L90M, I93L mutation in phytohemagglutininin-activated PBMC assessed as inhibition of p24Gag protein production; assay type: functional, organism-based; outline: as §1
[5] = tested on: Human immunodeficiency virus 1; assay: Antiviral activity against multidrug-resistant HIV1/C with protease mutation in phytohemagglutininin-activated PBMC assessed as inhibition of p24G protein production; assay type: functional, organism-based
[6] = tested on: Human immunodeficiency virus 1; assay: Antiviral activity against multidrug-resistant HIV1 with protease L10I, K14R, L33I, M36I, M46I, F53I, K55R, I62V, L63P, A71V, G73S, V82A, L90M, I93L mutation in phytohemagglutininin-activated PBMC assessed as inhibition of p24G protein production; assay type: functional, organism-based; outline: as §1
[7] = tested on: Human immunodeficiency virus 1; assay: Antiviral activity against multidrug-resistant HIV1 with protease L10I, L24I, I33F, E35D, M36I, N37S, M46L, I54V, R57K, I62V, L63P, A71V, G73S, V82A mutation in phytohemagglutininin-activated PBMC assessed as inhibition of p24G protein production; assay type: functional, organism-based; outline: as §1
[8] = tested on: Human immunodeficiency virus 1; assay: Antiviral activity against HIV1 ERS104 with protease L63P mutation in phytohemagglutininin-activated PBMC assessed as inhibition of p24G protein production; assay type: functional, organism-based; outline: as §1
[9] = tested on: Human immunodeficiency virus 1; assay: Antiviral activity against HIV1 LAI in human MT2 cells assessed as inhibition of virus-induced cytopathic effect; assay type: functional, organism-based; settings: Human immunodeficiency virus 1, LAI
Protease = Protease (Human immunodeficiency virus 1, UniProt Q9YQ12); assay: Inhibition of HIV1 protease
Chain of Protease (Q9YQ12 whole entry): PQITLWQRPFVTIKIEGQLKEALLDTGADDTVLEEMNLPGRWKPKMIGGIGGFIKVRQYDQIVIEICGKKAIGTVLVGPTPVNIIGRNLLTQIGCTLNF

[10] = read-out: ID50 (the source's name)

Row | SMILES | IC50 [3] [nM] | IC50 [4] [nM] | IC50 [6] [nM] | IC50 [8] [nM] | IC50 ([9]; read-out: IC50) [nM] | Ki (Protease) [nM] | other results
1 | CC(C)CN(C[C@@H](O)[C@H](Cc1ccccc1)NC(=O)O[C@H]1CCOC1)S(=O)(=O)c1ccc(N)cc1 | 100 | 290 | 320 | 33 |  |  | IC50 [1]: 300 nM; IC50 [2]: 340 nM; IC50 [5]: 230 nM; IC50 [7]: 430 nM
2 | CC(C)CN(C[C@@H](O)[C@H](Cc1ccccc1)NC(=O)O[C@H]1CO[C@H]2OCC[C@H]21)S(=O)(=O)c1ccc(N)cc1 | 3 | 4 | 26 | 3.5 |  |  | IC50 [9, 10]: 1.6 nM
3 | COc1ccc(S(=O)(=O)N(CC(C)C)C[C@@H](O)[C@H](Cc2ccccc2)NC(=O)OC2COCCS(=O)(=O)CCOC2)cc1 |  |  |  |  | > 1000 | 1.9 | 
4 | COc1ccc(S(=O)(=O)N(CC(C)C)C[C@@H](O)[C@H](Cc2ccccc2)NC(=O)OC2COCCN(C)CCOC2)cc1 |  |  |  |  | > 1000 | 19 | 
5 | COc1ccc(S(=O)(=O)N(CC(C)C)C[C@@H](O)[C@H](Cc2ccccc2)NC(=O)O[C@H]2CCCOCOC2)cc1 |  |  |  |  |  | 0.15 | 
6 | COc1ccc(S(=O)(=O)N(CC(C)C)C[C@@H](O)[C@H](Cc2ccccc2)NC(=O)O[C@H]2CO[C@H]3OCC[C@H]32)cc1 |  |  |  |  |  |  | IC50 [9, 10]: 1.2 nM
7 | COc1ccc(S(=O)(=O)N(CC(C)C)C[C@@H](O)[C@H](Cc2ccccc2)NC(=O)O[C@@H]2CCOCOC2)cc1 | 20 | 220 | 340 | 20 | 4.9 |  | IC50 [1]: 250 nM; IC50 [2]: 360 nM; IC50 [5]: 210 nM; IC50 [7]: 500 nM
8 | COc1ccc(S(=O)(=O)N(CC(C)C)C[C@@H](O)[C@H](Cc2ccccc2)NC(=O)OC2CCCCCC2)cc1 |  |  |  |  |  | 27 | 
9 | COc1ccc(S(=O)(=O)N(CC(C)C)C[C@@H](O)[C@H](Cc2ccccc2)NC(=O)OC2COCCOCCOC2)cc1 |  |  |  |  |  | 16 | 
10 | COc1ccc(S(=O)(=O)N(CC(C)C)C[C@@H](O)[C@H](Cc2ccccc2)NC(=O)O[C@@H]2CCCCOC2)cc1 |  |  |  |  |  | 0.81 | 
11 | COc1ccc(S(=O)(=O)N(CC(C)C)C[C@@H](O)[C@H](Cc2ccccc2)NC(=O)O[C@H]2CCCOCC2)cc1 |  |  |  |  |  | 0.74 | 
12 | COc1ccc(S(=O)(=O)N(CC(C)C)C[C@@H](O)[C@H](Cc2ccccc2)NC(=O)OC2COCCOCOCCOC2)cc1 |  |  |  |  | > 1000 | 6.3 | 
13 | COc1ccc(S(=O)(=O)N(CC(C)C)C[C@@H](O)[C@H](Cc2ccccc2)NC(=O)OC2COCCOCCOCCOC2)cc1 |  |  |  |  |  | 33 | 
14 | COc1ccc(S(=O)(=O)N(CC(C)C)C[C@@H](O)[C@H](Cc2ccccc2)NC(=O)O[C@@H]2CCCOCOC2)cc1 |  |  |  |  |  | 0.16 | 
15 | COc1ccc(S(=O)(=O)N(CC(C)C)C[C@@H](O)[C@H](Cc2ccccc2)NC(=O)O[C@H]2CCOCOC2)cc1 |  |  |  |  | 30 | 0.16 | 
16 | COc1ccc(S(=O)(=O)N(CC(C)C)C[C@@H](O)[C@H](Cc2ccccc2)NC(=O)OC2COCOC2)cc1 | 13 | 64 | 230 | 6 | 3.4 | 0.041 | IC50 [1]: 110 nM; IC50 [2]: 300 nM; IC50 [5]: 160 nM; IC50 [7]: 330 nM
17 | CC(C)(C)NC(=O)[C@@H]1CN(Cc2cccnc2)CCN1C[C@@H](O)C[C@@H](Cc1ccccc1)C(=O)N[C@H]1c2ccccc2C[C@H]1O | > 1000 | > 1000 | > 1000 | 26 |  |  | IC50 [1]: > 1000 nM; IC50 [2]: 290 nM; IC50 [5]: > 1000 nM; IC50 [7]: > 1000 nM
18 | CC(C)c1nc(CN(C)C(=O)N[C@H](C(=O)N[C@@H](Cc2ccccc2)C[C@H](O)[C@H](Cc2ccccc2)NC(=O)OCc2cncs2)C(C)C)cs1 [RITONAVIR] | > 1000 | > 1000 | > 1000 | 34 |  |  | IC50 [1]: > 1000 nM; IC50 [2]: > 1000 nM; IC50 [5]: > 1000 nM; IC50 [7]: > 1000 nM
